Data on one compound can be found in ChEMBL document CHEMBL3286371, “wALADin benzimidazoles differentially modulate the function of porphobilinogen synthase orthologs” (J Med Chem, 2014).

Calls of active or inactive are those of the source. No cut-off for these calls is given here.

Assay [1] deals with Delta-aminolevulinic acid dehydratase (Pseudomonas aeruginosa (strain ATCC 15692 / PAO1 / 1C / PRS 101 / LMG12228)) (UniProt Q59643). The assay is described as follows: Stimulation of Pseudomonas aeruginosa PAO1 recombinant PBGS using 5 mM 5-ALA as substrate at 50 to 200 uM at pH 8 by buffer scan assay in presence of KCl.
Assay [2] shares this target. The assay is described as follows: Inhibition of Pseudomonas aeruginosa PAO1 recombinant PBGS using 0.2 mM 5-ALA as substrate at 10 to 10000 uM at pH 7.5 by buffer scan assay in presence of 1 mM MgCl2.
For assay [3] the target is unchanged. The assay is described as follows: Stimulation of Pseudomonas aeruginosa PAO1 recombinant PBGS using 5 mM 5-ALA as substrate assessed as increase in Vmax at 50 to 200 uM at pH 8 by buffer scan assay in presence of 1 mM MgCl2 and 1 to 1000 mM KCl.
Assay [4] has the same target. The assay is described as follows: Stimulation of Pseudomonas aeruginosa PAO1 recombinant PBGS using 5 mM 5-ALA as substrate assessed as increase in Vmax at 50 to 200 uM at pH 8 by Michaelis-Menten plot analysis in presence of MgCl2. In outline: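 Mg2+ or substrate response curves recorded with and without wALADin1; VMAX, KM and Mg2+ affinity derived from the fits.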

Assay [5] shares this target. The assay is described as follows: Competitive inhibition of Pseudomonas aeruginosa PAO1 recombinant PBGS using 0.2 mM 5-ALA as substrate assessed as increase in Km at 50 to 200 uM at pH 7.5 by Michaelis-Menten plot analysis in presence of MgCl2. In outline: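 PaPBGS under "standard inhibitory" conditions (100 mM Tris-HCl pH 7.5, 1 mM MgCl2, no KCl). 5-ALA varied for substrate-response curves at several wALADin1 levels; KM and VMAX derived from the fits. Incubation at 36 °C.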

In assay [6] the target is T1, Delta-aminolevulinic acid dehydratase (Escherichia coli (strain K12)) (UniProt P0ACB2).
T1 sequence (whole entry): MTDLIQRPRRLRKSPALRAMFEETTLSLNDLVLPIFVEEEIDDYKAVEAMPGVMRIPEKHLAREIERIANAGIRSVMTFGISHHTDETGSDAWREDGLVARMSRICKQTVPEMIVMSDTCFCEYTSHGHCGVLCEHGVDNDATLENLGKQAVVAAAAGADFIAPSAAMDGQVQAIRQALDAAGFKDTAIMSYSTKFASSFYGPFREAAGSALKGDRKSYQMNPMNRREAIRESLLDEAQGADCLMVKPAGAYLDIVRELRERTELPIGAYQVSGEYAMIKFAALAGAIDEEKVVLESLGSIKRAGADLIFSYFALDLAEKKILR
The assay is described as follows: Stimulation of Escherichia coli recombinant PBGS assessed as reduction in Mg2+-induced conversion of dimer to octamer at 8 to 2000 uM by nondenaturing PAGE analysis. In outline: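 EcPBGS (3 μg) preincubated 20 min at 37 °C in BTP pH 8.1 buffer with varied Mg2+, Zn2+ and wALADin1. Run on 7.5% nondenaturing PAGE; Coomassie stain plus in-gel activity with 500 μM 5-ALA and Ehrlich's reagent.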

Assay [7] concerns the target Delta-aminolevulinic acid dehydratase (Pseudomonas aeruginosa (strain ATCC 15692 / PAO1 / 1C / PRS 101 / LMG12228)) (UniProt Q59643). The assay is described as follows: Stimulation of Pseudomonas aeruginosa PAO1 recombinant PBGS using 5-ALA as substrate at 10 to 1000 uM at pH 8 in presence of 0.1 to 10000 uM MgCl2.
The target of assay [8] is Delta-aminolevulinic acid dehydratase (Yersinia enterocolitica W22703) (UniProt F4MUJ9). The assay is described as follows: Stimulation of Yersinia enterocolitica recombinant PBGS expressed in Escherichia coli using 5-ALA as substrate at 10 to 1000 uM at pH 8 in presence of MgCl2 and KCl.
The target in assay [9] is T1, Delta-aminolevulinic acid dehydratase (Escherichia coli (strain K12)). The assay is described as follows: Stimulation of Escherichia coli recombinant PBGS using 5-ALA as substrate at 10 to 1000 uM at pH 8 in presence of MgCl2 and KCl.
Assay [10] has as its target T2, Delta-aminolevulinic acid dehydratase, chloroplastic (Pisum sativum, UniProt P30124).
T2 sequence (P30124 whole entry): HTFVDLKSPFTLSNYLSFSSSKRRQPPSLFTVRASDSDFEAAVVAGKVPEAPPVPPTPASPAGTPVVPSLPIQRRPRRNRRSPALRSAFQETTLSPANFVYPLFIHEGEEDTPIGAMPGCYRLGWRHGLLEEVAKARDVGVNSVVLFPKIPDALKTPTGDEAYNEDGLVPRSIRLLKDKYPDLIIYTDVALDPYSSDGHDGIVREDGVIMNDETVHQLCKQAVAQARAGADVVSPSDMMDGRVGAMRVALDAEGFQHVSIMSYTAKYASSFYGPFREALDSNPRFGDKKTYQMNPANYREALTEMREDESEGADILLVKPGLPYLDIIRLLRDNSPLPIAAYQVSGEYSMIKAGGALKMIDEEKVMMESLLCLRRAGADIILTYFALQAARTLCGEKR
The assay is described as follows: Inhibition of Pisum sativum PBGS using 5-ALA as substrate. The arrangement: species or system Lathyrus oleraceus. In short, it runs like this:
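Pea (P. sativum) PBGS at 300 nM subunit in 100 mM BTP-HCl pH 8.5 with 1 mM MgCl2, 5 mM DTT and 0.2 mM 5-ALA, 15 min at 36 °C. Porphobilinogen detected with Ehrlich's reagent. Activity normalized to 6.7% DMSO control as 100%. IC50 from variable-slope normalized-response fit.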

Assay [11] concerns the target T3, Delta-aminolevulinic acid dehydratase, chloroplastic (Pisum sativum) (UniProt P30124).
T3 sequence (whole entry): T2 sequence (P30124 whole entry)
The assay is described as follows: Non-competitive inhibition of Pisum sativum PBGS using 5-ALA as substrate at 6.25 to 100 uM. As to conditions: Lathyrus oleraceus.

Assay [12] can be described thus: Stimulation of Toxoplasma gondii recombinant PBGS using 5-ALA as substrate. In short, it runs like this: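 T. gondii PBGS, expressed from pET-21b in BL21 E. coli and purified, at 250 nM subunit in 100 mM Tris-HCl pH 8.0 with 1 mM MgCl2, 5 mM DTT and 0.2 mM 5-ALA, 20 min at 36 °C. Porphobilinogen detected with Ehrlich's reagent. Activity normalized to 6.7% DMSO control. EC50 by variable-slope agonist fit.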

Assay [13] has as its target T4, Delta-aminolevulinic acid dehydratase (Wolbachia sp. subsp. Brugia malayi (strain TRS)) (UniProt Q5GSR3).
T4 sequence (whole entry): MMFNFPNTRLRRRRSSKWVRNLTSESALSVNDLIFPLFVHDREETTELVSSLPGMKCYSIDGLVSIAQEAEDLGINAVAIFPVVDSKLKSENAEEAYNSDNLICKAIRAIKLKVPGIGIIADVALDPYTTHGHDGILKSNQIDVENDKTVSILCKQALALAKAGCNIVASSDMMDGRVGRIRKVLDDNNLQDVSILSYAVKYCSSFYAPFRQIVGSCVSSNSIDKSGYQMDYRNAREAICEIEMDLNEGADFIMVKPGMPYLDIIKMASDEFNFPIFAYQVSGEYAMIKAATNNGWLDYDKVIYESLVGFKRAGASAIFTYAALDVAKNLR
As to conditions: 25 to 2500 uM.

For assay [14], the target named is T4, Delta-aminolevulinic acid dehydratase (Wolbachia sp. subsp. Brugia malayi (strain TRS)). Conditions: 25 to 2500 uM. This is another data set of the same source.

Chain of Delta-aminolevulinic acid dehydratase (Pseudomonas aeruginosa (strain ATCC 15692 / PAO1 / 1C / PRS 101 / LMG12228)) (Q59643 whole entry): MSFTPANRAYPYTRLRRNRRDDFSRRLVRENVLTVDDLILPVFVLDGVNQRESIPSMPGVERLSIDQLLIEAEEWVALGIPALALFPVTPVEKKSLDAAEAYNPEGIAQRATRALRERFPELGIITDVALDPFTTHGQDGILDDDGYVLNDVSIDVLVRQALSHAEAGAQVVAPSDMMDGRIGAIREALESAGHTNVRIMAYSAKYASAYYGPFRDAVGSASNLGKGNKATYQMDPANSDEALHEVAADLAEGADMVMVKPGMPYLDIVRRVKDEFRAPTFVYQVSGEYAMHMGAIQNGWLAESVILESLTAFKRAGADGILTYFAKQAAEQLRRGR
Chain of Delta-aminolevulinic acid dehydratase (Yersinia enterocolitica W22703) (F4MUJ9 as listed by the source): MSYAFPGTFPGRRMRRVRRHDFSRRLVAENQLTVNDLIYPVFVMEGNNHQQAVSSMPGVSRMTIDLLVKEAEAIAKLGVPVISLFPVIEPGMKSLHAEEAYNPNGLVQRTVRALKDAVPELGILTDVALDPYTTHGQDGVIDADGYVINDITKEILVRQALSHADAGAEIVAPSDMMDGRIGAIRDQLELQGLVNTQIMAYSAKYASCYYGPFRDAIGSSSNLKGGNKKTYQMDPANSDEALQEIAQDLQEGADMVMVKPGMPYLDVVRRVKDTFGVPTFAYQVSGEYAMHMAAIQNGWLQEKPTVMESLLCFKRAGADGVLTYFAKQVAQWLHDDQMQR

A word on the IC50: it is the concentration at which inhibition is half-maximal. Higher therefore signals weaker potency in that assay. What is called EC50 is the midpoint of the concentration-response curve. Turning to `O=C(O)c1ccc2c(c1)nc(CCNC(=O)c1cccs1)n2Cc1cccc(C(F)(F)F)c1`, the outcome in [1], in assay [3], in assay [4], in assay [6], in assay [7] and in [8] was Active. Also, in assay [9], the result was Active. Moreover, the inhibition entry in [2], in assay [5], in assay [11] and in assay [13] was “Active” in each case. Also, the IC50 in assay [10] is 10.6 µM. Besides, the EC50 in assay [12] stood at 95 µM. The inhibition entry in assay [14] is “inactive”.
